Reference: ChEMBL document CHEMBL1135825, “Antitumor AHMA linked to DNA minor groove binding agents: synthesis and biological evaluation” (J Med Chem, 2002)

Experiments:
[1] = Cytotoxicity against human nasopharyngeal carcinoma BM-1; type: functional
Method in brief: (§1)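 XTT-tetrazolium growth assay, cells exposed 72 h to six to seven concentrations per compound. Phenazine methosulfate-XTT added for 6 h at 37 °C, then absorbance read at 450 and 630 nm. IC50 derived from median-effect plot of dose-effect data.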

[2] = Cytotoxicity against human Glioblastoma multiformi DBTRG; type: functional; method in brief: as §1
[3] = system: Nucleic Acid; experiment: Percentage of protein-linked DNA breaks.; type: functional; design: concentration or dose not given beside the values
Method in brief: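 Log-phase cells labeled 24 h with [14C]-thymidine, trypsinized, resuspended at 5 × 10⁵ cells/mL and shaken 1 h at 37 °C in suspension. Drug at 10 μM added for 0.5 h. Protein-linked DNA breaks quantified by potassium-SDS coprecipitation and reported as percentage.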

[4] = system: HONE1 cell line; experiment: Cytotoxicity against human nasopharyngeal carcinoma HONE-1; type: functional, cell-based; method in brief: as §1
[5] = system: HT-29; experiment: Cytotoxicity against human colon HT-29 cell line; type: functional, cell-based; method in brief: as §1
[6] = system: HepG2; experiment: Cytotoxicity against human hepatoma Hepa-G2; type: functional, cell-based; method in brief: as §1
[7] = system: TSGH; experiment: In vitro cytotoxicity against human TSGH; type: functional, cell-based; method in brief: as §1
[8] = system: CCRF-CEM; experiment: (§2) Cytotoxicity against human T-cell acute lymphocytic leukemia CCRF-CEM; type: functional, cell-based; method in brief: as §1
[9] = system: MX1; experiment: Cytotoxicity against human Breast carcinoma MX-1; type: functional, cell-based; method in brief: as §1
[10] = system: Nucleic Acid; experiment: Percentage of protein-linked DNA breaks; Not determined; type: functional
[11] = system: CCRF-CEM; experiment: as §2; type: cell-based; method in brief: as §1

SMILES | IC50 [1] | IC50 [2] | Activity [3] | IC50 [4] | IC50 [5] | IC50 [6] | IC50 [7] | IC50 [8] | IC50 [9] | Activity [10] | IC50 [11]
CN(C)CCNC(=O)c1cc(NC(=O)CCCC(=O)Nc2cc(CO)cc(Nc3c4ccccc4nc4ccccc34)c2)cn1C | 73300 nM | 73600 nM | 0% | 39000 nM | > 100000 nM | 100000 nM | 46800 nM |  |  |  | 
CCOC(=O)Nc1cc(COC(=O)CCC(=O)Nc2cc(C(=O)NCCN(C)C)n(C)c2)cc(Nc2c3ccccc3nc3ccccc23)c1 | 80 nM | 800 nM | 16.5% | 60 nM | 230 nM | 90 nM | 80 nM | 6850 nM | 39 nM |  | 
CCOC(=O)Nc1cc(CO)cc(Nc2c3ccccc3nc3ccccc23)c1 | 380 nM | 5000 nM | 15% | 70 nM | 480 nM | 460 nM | 340 nM | 57 nM |  |  | 
CN(C)CCNC(=O)c1cc(NC(=O)CCC(=O)Nc2cc(CO)cc(Nc3c4ccccc4nc4ccccc34)c2)cn1C | 7000 nM | 8100 nM | 3.3% | 850 nM | 1700 nM | 4200 nM | 4600 nM |  |  |  | 
CN(C)CCNC(=O)c1cc(NC(=O)c2cc(NC(=O)CCC(=O)Nc3cc(CO)cc(Nc4c5ccccc5nc5ccccc45)c3)cn2C)cn1C | 8600 nM | 20000 nM | 3.3% | 2400 nM | 4400 nM | 7000 nM | 4800 nM |  |  |  | 
CCOC(=O)Nc1cc(COC(=O)CCCC(=O)Nc2cc(C(=O)Nc3cc(C(=O)NCCN(C)C)n(C)c3)n(C)c2)cc(Nc2c3ccccc3nc3ccccc23)c1 | 490 nM | 7500 nM | 4.2% | 130 nM | 640 nM | 630 nM | 1200 nM | 2040 nM | 156 nM |  | 
Nc1cc(CO)cc(Nc2c3ccccc3nc3ccccc23)c1 | 860 nM | 3500 nM |  | 310 nM | 880 nM | 1400 nM | 450 nM | 360 nM |  | 10.5% | 
CCOC(=O)Nc1cc(COC(=O)CCCC(=O)Nc2cc(C(=O)NCCN(C)C)n(C)c2)cc(Nc2c3ccccc3nc3ccccc23)c1 | 80 nM | 400 nM | 4.6% | 800 nM | 750 nM | 80 nM | 1200 nM | 17600 nM | 85 nM |  | 
CN(C)CCNC(=O)c1cc(NC(=O)c2cc(NC(=O)CCCC(=O)Nc3cc(CO)cc(Nc4c5ccccc5nc5ccccc45)c3)cn2C)cn1C | 77800 nM | > 100000 nM | 0% | 63900 nM | > 100000 nM | 68000 nM | 36400 nM |  |  |  | 
CN1CCN(c2ccc3nc(-c4ccc5nc(-c6ccc(OCCCC(=O)Nc7cc(CO)cc(Nc8c9ccccc9nc9ccccc89)c7)cc6)[nH]c5c4)[nH]c3c2)CC1 | > 100000 nM | > 100000 nM |  | > 100000 nM | > 100000 nM | > 100000 nM | > 100000 nM |  | > 100000 nM |  | > 100000 nM
